# Screens: PubChem BioAssay, several laboratories
# MT stabilizer: microtubule stabilizers in HeLa cells, primary screen, imaging, high-content imaging; AID 2205, 2009; HeLa tubulin immunostaining HCS, 24 h; share of cells brighter than vehicle mean+2SD; % tubulin-high responders, % at 10 µM; 200,000 tested, 0.83% active;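 active = plate Z-score above 3 for both tubulin-high and condensed-nucleus cell shares, with cell loss under 80%, at 10 µM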;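 also: anti alpha tubulin signal scored within the nucleus-defined area of each cell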
# BaF3 parental: parental Ba/F3 cell viability inhibition, counter-screen for JAK2V617F inhibitor project, murine pro-B, CellTiter-Glo luminescence; CellTiter-Glo ATP luminescence; inhibition, % at 5.6 µM; 220,000 tested, 1.1% active;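 active = inhibition above a per-campaign cutoff, the mean inhibition of all tested compounds plus 3 SD, cut at about 27% in these data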;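 also: 0% = DMSO wells and 100% = JAK Inhibitor I control wells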
# KLF5 inh: KLF5 expression inhibitors, primary screen, DLD-1 cells, luminescence; DLD-1 KLF5 promoter-luciferase reporter; inhibition, % at 5 µM; 290,000 tested, 0.23% active; AID 1700, 2009;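 active = inhibition above a per-plate limit of that plate's mean compound inhibition plus 3 SD, cut at about 60% in these data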;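 also: 0% = DMSO wells and 100% = LY294002 at 200 µM; higher means less KLF5 promoter-driven luciferase light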
# IEC-6 tox-1: cytotoxicity in IEC-6 intestinal epithelial cells, primary screen, cytotoxicity control for KLF5 inhibitor project, cell-based, luminescence. 290,000 tested, 0.78% active. inhibition, % at 5 µM. IEC-6 cytotoxicity, luminescence viability. AID 1825, 2009;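 also: 0% = plate median of test compound wells and 100% = cytotoxic reference compound wells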
# Ba/F3 V617F tox: reduced viability of JAK2V617F-dependent Ba/F3 cells, primary screen, JAK2V617F inhibitor project, cell-based, Ba/F3 EpoR-JAK2V617F, luminescence; 220,000 tested, 1.1% active; AID 1446, 2008; inhibition, % at 5.6 µM; ATP luminescence;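 active = inhibition above the campaign mean plus 3 SD over all tested compounds, cut at about 24% in these data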;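 also: cytokine-independent growth of Ba/F3 cells driven by EpoR plus mutant JAK2; 0% = DMSO-treated cells and 100% = JAK inhibitor I control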
# b-catenin transl: modulators of beta-catenin nuclear translocation, primary screen, imaging, HeLa cells, immunofluorescence, high-content; nuclear translocation activity, % at 5 µM; 190,000 tested, 0.3% active; AID 1665, 2009;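 active = nuclear translocation activity above 50% at 5 µM, with a well cell count of 50 or more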;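 also: per-cell ratio of nuclear to cytoplasmic median beta-catenin stain intensity; plate controls were DMSO negative control for no effect and GSK-3 inhibitor IX positive control for full effect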
#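 Test system: human HeLa cell line; Doses: 5 µM primary, 0.02–20 µM confirmation; Incubation: 24 h compound exposure, 37°C; Detection: beta-catenin immunofluorescence imaging with DAPI; Read-out: beta-catenin nuclear/cytoplasmic ratio, % activation.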
# BaF3 tox 2: parental Ba/F3 cell viability inhibition, counter-screen for JAK2V617F inhibitor project, murine pro-B, CellTiter-Glo luminescence | cells kept alive by added IL-3 | inhibition, % at 5.6 µM | 580 tested, 31% active | shares compounds with Ba/F3 V617F tox | AID 1520, 2009;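 active = cell growth inhibition above the hit limit set in the earlier mutant JAK2 cell screen, cut at about 27% in these data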;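 also: plate controls were DMSO-treated cells for no effect and JAK Inhibitor I control wells for full effect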
# JAK2V617F confrm: viability loss in Ba/F3 EpoR-JAK2V617F cells, confirmation, JAK2V617F inhibitor project, cell-based, luminescence, triplicate. shares compounds with Ba/F3 V617F tox. inhibition, % at 5.6 µM. CellTiter-Glo luminescence. 580 tested, 66% active. AID 1521, 2009;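 active = mean inhibition above the hit cutoff derived in the earlier primary screen, cut at about 25% in these data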;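 also: 0% = DMSO-treated cells and 100% = JAK inhibitor I control wells; higher means lower luminescence from reduced cell ATP and viability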
# KLF5 confirm: KLF5 expression inhibitors, confirmation, DLD-1 cells, luminescence; shares compounds with KLF5 inh; DLD-1 KLF5 promoter firefly luciferase reporter; inhibition, % at 4 µM; AID 1834, 2009; 610 tested, 79% active;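 active = inhibition above a set limit taken from the earlier primary screen, cut at about 63% in these data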;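 also: 0% = DMSO wells and 100% = LY294002 at 200 µM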
# IEC-6 tox-2: cytotoxicity in rat IEC-6 cells, cytotoxicity control for KLF5 inhibitor project, cell-based, luminescence, triplicate. IEC-6 rat intestinal cells, viability luminescence. shares compounds with KLF5 inh. 610 tested, 56% active. inhibition, % at 4 µM; in the data active = inhibition above about 23%;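 also: cells exposed to compounds for 48 hours before viability read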
# IEC-6 cytotox cf: cytotoxic compounds in IEC-6 epithelial cells, confirmation, cytotoxicity control, cell-based, luminescence; AID 1907, 2009; inhibition, % at 5 µM; shares compounds with IEC-6 tox-1; 1,900 tested, 63% active; IEC-6 rat intestinal epithelial viability;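 also: 0% = vehicle and 100% = reference cytotoxic drug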
# * = called active by the depositor; x = no result shown. Sampled rows, rich in hits. Any-hit rate of the full collection: about 2.1%. Rule as the data show it, unless noted: active = inhibition above about 22%; inactive = the rest.
SMILES,MT stabilizer,BaF3 parental,KLF5 inh,IEC-6 tox-1,Ba/F3 V617F tox,b-catenin transl,BaF3 tox 2,JAK2V617F confrm,KLF5 confirm,IEC-6 tox-2,IEC-6 cytotox cf
CCn1nc(/C=C/c2ccccc2)nc2c(=O)n(C)c(=O)nc1-2,27.7*,23.8,-48.8,102.0*,44.0*,-2.5,103.1*,98.8*,x,x,104.2*
COC12C(COC(N)=O)C3=C(C(=O)C(C)=C(N)C3=O)N1CC1C2N1C (configuration not stated),x,10.4,14.2,5.0,29.4*,0.7,50.3*,96.1*,x,x,x
CCC(C)C(NC(=O)CCCNC(=O)CCC(=O)OC1O[C@H]2OC3(C)CC[C@H]4[C@H](C)CCC(C1C)C24OO3)C(=O)O (some centres not stated),x,x,83.2*,34.4*,x,x,x,x,84.2*,41.4*,26.4*
CC(C)[C@H]1C(=O)O[C@H](C(C)C)C(=O)N(C)[C@@H](C(C)C)C(=O)O[C@H](C(C)C)C(=O)N(C)[C@@H](C(C)C)C(=O)O[C@H](C(C)C)C(=O)N1C,4.3,76.8*,69.9*,89.2*,98.5*,-4.8,x,x,-3.1,9.8,54.0*
C[C@@H]1CC[C@H]2[C@@H](C)C(=O)O[C@@H]3O[C@@]4(C)CC[C@@H]1[C@]32OO4,x,x,12.2,4.2,x,x,x,x,x,x,x
Cn1c(O)c(Cc2ccc(OCc3ccccc3)cc2)c(=O)n(C)c1=O,x,x,-29.5,-10.1,x,x,x,x,x,x,x
C[C@@H]1O[C@@H](O[C@H]2C[C@@H](O)[C@]3(CO)[C@H]4[C@H](O)C[C@]5(C)[C@@H](C6COC(=O)C6)CC[C@]5(O)[C@@H]4CC[C@]3(O)C2)[C@H](O)[C@H](O)[C@H]1O (some centres not stated),9.7,5.9,63.9*,2.4,3.9,x,x,x,70.7*,2.8,x
Cc1cc(C(=O)N2CCC3(CC2)OCCO3)no1,x,x,-12.3,-0.1,x,x,x,x,x,x,x
O=C(c1ccccc1F)c1cn(CC(=O)N2CCCCC2)c2ccccc12,1.6,3.1,2.3,2.6,49.5*,-4.1,-4.8,-15.8,x,x,x
CC(=O)OC(C)(C)/C=C/C(=O)C(C)(O)C1[C@H](O)C[C@@]2(C)C3CC=C4C(CC[C@@H](O)C4(C)C)[C@]3(CO)C(=O)C[C@]12C (some centres not stated),x,x,90.3*,99.3*,x,x,x,x,93.3*,96.3*,97.1*
Cc1nn(Cc2ccccc2Cl)c(C)c1C(=O)OCC(=O)NC1CCS(=O)(=O)C1 (configuration not stated),5.0,4.0,-1.4,-0.8,-0.2,-5.1,x,x,x,x,x
Cc1cc(C(=O)C[N+]23CCN(CC2)CC3)c(C)n1-c1ccc(Br)cc1,5.2,0.9,-2.2,2.2,2.7,-1.2,x,x,x,x,x
CC(C)(C#CC(=O)O)OOC(c1ccccc1)(c1ccccc1)c1ccccc1,x,x,-8.9,-3.3,x,x,x,x,x,x,x
Cc1nn(Cc2ccccc2Cl)c(C)c1C(=O)OCC(=O)NC1CCCC(C)C1C (configuration not stated),2.9,11.3,-15.5,0.0,76.0*,-1.3,-3.0,-0.4,x,x,x
N=c1c[n+](C2CCCCC2)[n-]o1,1.4,3.5,-11.9,-1.8,-1.3,-5.8,x,x,x,x,x
CCCCCCC[n+]1ccc(-c2cc[n+](CCCCCCC)cc2)cc1,3.1,92.6*,76.9*,11.3,94.5*,1.1,x,x,62.8*,-6.8,x
